Laboratory results from ChEMBL document CHEMBL4689842, “EUbOPEN Chemogenomics Library wave 1” (2021).

Test system: U2OS
Test: Multiplex assay against U2OS
Assay type: toxicity, cell-based
Conditions: human
How it was run: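 Compound was added to live cells that had been stained at seeding with Hoechst33342, BioTracker Green Microtubule Cytoskeleton Dye, MitoTracker Red and Annexin V Alexa Fluor 680, and imaging followed on a CQ1 microscope at 37°C and 5% CO2. CellPathfinder machine-learning gating divided cells into Hoechst high-intensity objects or normal cells, normal cells into healthy, pyknosed or fragmented nuclei, and pyknosed cells into mitotic or apoptotic. Tubulin, mitochondrial-mass and membrane-permeability phenotypes are per cents of healthy-nucleus cells.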

[1] = 12 h, 1 µM, compound concentration 1 uM, replicate 1
[2] = 12 h, 1 µM, compound concentration 1 uM, replicate 2
[3] = 12 h, 10 µM, compound concentration 10 uM, replicate 1
[4] = 12 h, 10 µM, compound concentration 10 uM, replicate 2
[5] = 24 h, 1 µM, compound concentration 1 uM, replicate 1
[6] = 24 h, 1 µM, compound concentration 1 uM, replicate 2
[7] = 24 h, 10 µM, compound concentration 10 uM, replicate 1
[8] = 24 h, 10 µM, compound concentration 10 uM, replicate 2
[9] = 48 h, 1 µM, compound concentration 1 uM, replicate 1
[10] = 48 h, 1 µM, compound concentration 1 uM, replicate 2
[11] = 48 h, 10 µM, compound concentration 10 uM, replicate 1
[12] = 48 h, 10 µM, compound concentration 10 uM, replicate 2

C=C1/C(=C\C=C2/CCC[C@]3(C)[C@@H]([C@H](C)/C=C/[C@H](C)C(C)C)CC[C@@H]23)C[C@@H](O)C[C@@H]1O [DOXERCALCIFEROL]
Population Apoptotic (%) [1]: 38%
Population Fragmented Nuclei (%) [1]: 9%
Population Healthy Nuclei (%) [1]: 82%
Population Hoechst High Intensity Objects (%) [1]: 6%
Population Membrane Permeable-Phenotype (%) [1]: 5%
Population Mitochondria Different-Phenotype (%) [1]: 11%
Population Mitotic Cells (%) [1]: 61%
Population Normal (%) [1]: 93%
Population Pyknosed Nuclei (%) [1]: 8%
Population Tubulin-Different-Phenotype (%) [1]: 17%
Total Cell Count [1]: 2
Population Apoptotic (%) [2]: 40%
Population Fragmented Nuclei (%) [2]: 1%
Population Healthy Nuclei (%) [2]: 90%
Population Hoechst High Intensity Objects (%) [2]: 1%
Population Mitochondria Different-Phenotype (%) [2]: 14%
Population Mitotic Cells (%) [2]: 60%
Population Normal (%) [2]: 98%
Population Tubulin-Different-Phenotype (%) [2]: 9%
Total Cell Count [2]: 111
Population Apoptotic (%) [3]: 36%
Population Fragmented Nuclei (%) [3]: 20%
Population Healthy Nuclei (%) [3]: 60%
Population Hoechst High Intensity Objects (%) [3]: 9%
Population Membrane Permeable-Phenotype (%) [3]: 8%
Population Mitochondria Different-Phenotype (%) [3]: 17%
Population Mitotic Cells (%) [3]: 63%
Population Normal (%) [3]: 90%
Population Pyknosed Nuclei (%) [3]: 19%
Population Tubulin-Different-Phenotype (%) [3]: 8%
Total Cell Count [3]: 160
Population Apoptotic (%) [4]: 0%
Population Fragmented Nuclei (%) [4]: 27%
Population Healthy Nuclei (%) [4]: 67%
Population Hoechst High Intensity Objects (%) [4]: 6%
Population Membrane Permeable-Phenotype (%) [4]: 2%
Population Mitochondria Different-Phenotype (%) [4]: 21%
Population Mitotic Cells (%) [4]: 100%
Population Normal (%) [4]: 93%
Population Pyknosed Nuclei (%) [4]: 5%
Population Tubulin-Different-Phenotype (%) [4]: 13%
Total Cell Count [4]: 61
Population Apoptotic (%) [5]: 7%
Population Fragmented Nuclei (%) [5]: 8%
Population Healthy Nuclei (%) [5]: 84%
Population Hoechst High Intensity Objects (%) [5]: 2%
Population Membrane Permeable-Phenotype (%) [5]: 3%
Population Mitochondria Different-Phenotype (%) [5]: 8%
Population Mitotic Cells (%) [5]: 92%
Population Normal (%) [5]: 97%
Population Pyknosed Nuclei (%) [5]: 6%
Population Tubulin-Different-Phenotype (%) [5]: 9%
Total Cell Count [5]: 1
Population Apoptotic (%) [6]: 42%
Population Fragmented Nuclei (%) [6]: 5%
Population Healthy Nuclei (%) [6]: 86%
Population Hoechst High Intensity Objects (%) [6]: 4%
Population Membrane Permeable-Phenotype (%) [6]: 4%
Population Mitochondria Different-Phenotype (%) [6]: 7%
Population Mitotic Cells (%) [6]: 57%
Population Normal (%) [6]: 95%
Population Pyknosed Nuclei (%) [6]: 8%
Population Tubulin-Different-Phenotype (%) [6]: 14%
Total Cell Count [6]: 157
Population Apoptotic (%) [7]: 56%
Population Fragmented Nuclei (%) [7]: 43%
Population Healthy Nuclei (%) [7]: 18%
Population Hoechst High Intensity Objects (%) [7]: 23%
Population Membrane Permeable-Phenotype (%) [7]: 11%
Population Mitochondria Different-Phenotype (%) [7]: 26%
Population Mitotic Cells (%) [7]: 43%
Population Normal (%) [7]: 76%
Population Pyknosed Nuclei (%) [7]: 37%
Population Tubulin-Different-Phenotype (%) [7]: 7%
Total Cell Count [7]: 197
Population Apoptotic (%) [8]: 33%
Population Fragmented Nuclei (%) [8]: 25%
Population Healthy Nuclei (%) [8]: 70%
Population Hoechst High Intensity Objects (%) [8]: 3%
Population Membrane Permeable-Phenotype (%) [8]: 1%
Population Mitochondria Different-Phenotype (%) [8]: 16%
Population Mitotic Cells (%) [8]: 66%
Population Normal (%) [8]: 96%
Population Pyknosed Nuclei (%) [8]: 4%
Population Tubulin-Different-Phenotype (%) [8]: 13%
Total Cell Count [8]: 83
Population Apoptotic (%) [9]: 21%
Population Fragmented Nuclei (%) [9]: 4%
Population Healthy Nuclei (%) [9]: 89%
Population Hoechst High Intensity Objects (%) [9]: 2%
Population Membrane Permeable-Phenotype (%) [9]: 2%
Population Mitochondria Different-Phenotype (%) [9]: 13%
Population Mitotic Cells (%) [9]: 78%
Population Normal (%) [9]: 97%
Population Pyknosed Nuclei (%) [9]: 6%
Population Tubulin-Different-Phenotype (%) [9]: 10%
Total Cell Count [9]: 5
Population Apoptotic (%) [10]: 42%
Population Healthy Nuclei (%) [10]: 90%
Population Hoechst High Intensity Objects (%) [10]: 1%
Population Membrane Permeable-Phenotype (%) [10]: 0%
Population Mitotic Cells (%) [10]: 57%
Population Normal (%) [10]: 98%
Population Pyknosed Nuclei (%) [10]: 5%
Population Tubulin-Different-Phenotype (%) [10]: 11%
Total Cell Count [10]: 235
Population Apoptotic (%) [11]: 47%
Population Fragmented Nuclei (%) [11]: 53%
Population Healthy Nuclei (%) [11]: 16%
Population Hoechst High Intensity Objects (%) [11]: 18%
Population Membrane Permeable-Phenotype (%) [11]: 25%
Population Mitochondria Different-Phenotype (%) [11]: 29%
Population Mitotic Cells (%) [11]: 52%
Population Normal (%) [11]: 81%
Population Pyknosed Nuclei (%) [11]: 30%
Population Tubulin-Different-Phenotype (%) [11]: 25%
Total Cell Count [11]: 316
Population Apoptotic (%) [12]: 22%
Population Fragmented Nuclei (%) [12]: 12%
Population Healthy Nuclei (%) [12]: 79%
Population Hoechst High Intensity Objects (%) [12]: 3%
Population Membrane Permeable-Phenotype (%) [12]: 2%
Population Mitochondria Different-Phenotype (%) [12]: 22%
Population Mitotic Cells (%) [12]: 77%
Population Normal (%) [12]: 96%
Population Pyknosed Nuclei (%) [12]: 8%
Population Tubulin-Different-Phenotype (%) [12]: 28%
Total Cell Count [12]: 127

C=CCn1c(=O)c2cnc(Nc3ccc(N4CCN(C)CC4)cc3)nc2n1-c1cccc(C(C)(C)O)n1 [ADAVOSERTIB]
Population Apoptotic (%) [1]: 43%
Population Fragmented Nuclei (%) [1]: 11%
Population Healthy Nuclei (%) [1]: 60%
Population Hoechst High Intensity Objects (%) [1]: 3%
Population Membrane Permeable-Phenotype (%) [1]: 23%
Population Mitochondria Different-Phenotype (%) [1]: 15%
Population Mitotic Cells (%) [1]: 56%
Population Normal (%) [1]: 96%
Population Pyknosed Nuclei (%) [1]: 27%
Population Tubulin-Different-Phenotype (%) [1]: 21%
Total Cell Count [1]: 153
Population Apoptotic (%) [2]: 12%
Population Fragmented Nuclei (%) [2]: 16%
Population Healthy Nuclei (%) [2]: 62%
Population Hoechst High Intensity Objects (%) [2]: 5%
Population Membrane Permeable-Phenotype (%) [2]: 13%
Population Mitochondria Different-Phenotype (%) [2]: 5%
Population Mitotic Cells (%) [2]: 87%
Population Normal (%) [2]: 94%
Population Pyknosed Nuclei (%) [2]: 21%
Population Tubulin-Different-Phenotype (%) [2]: 23%
Total Cell Count [2]: 165
Population Apoptotic (%) [3]: 40%
Population Fragmented Nuclei (%) [3]: 25%
Population Healthy Nuclei (%) [3]: 13%
Population Hoechst High Intensity Objects (%) [3]: 8%
Population Membrane Permeable-Phenotype (%) [3]: 42%
Population Mitochondria Different-Phenotype (%) [3]: 47%
Population Mitotic Cells (%) [3]: 59%
Population Normal (%) [3]: 91%
Population Pyknosed Nuclei (%) [3]: 60%
Population Tubulin-Different-Phenotype (%) [3]: 80%
Total Cell Count [3]: 167
Population Apoptotic (%) [4]: 44%
Population Fragmented Nuclei (%) [4]: 22%
Population Healthy Nuclei (%) [4]: 14%
Population Hoechst High Intensity Objects (%) [4]: 28%
Population Membrane Permeable-Phenotype (%) [4]: 37%
Population Mitochondria Different-Phenotype (%) [4]: 62%
Population Mitotic Cells (%) [4]: 55%
Population Normal (%) [4]: 71%
Population Pyknosed Nuclei (%) [4]: 62%
Population Tubulin-Different-Phenotype (%) [4]: 75%
Total Cell Count [4]: 76
Population Apoptotic (%) [5]: 62%
Population Fragmented Nuclei (%) [5]: 20%
Population Healthy Nuclei (%) [5]: 41%
Population Hoechst High Intensity Objects (%) [5]: 8%
Population Membrane Permeable-Phenotype (%) [5]: 30%
Population Mitochondria Different-Phenotype (%) [5]: 25%
Population Mitotic Cells (%) [5]: 37%
Population Normal (%) [5]: 91%
Population Pyknosed Nuclei (%) [5]: 38%
Population Tubulin-Different-Phenotype (%) [5]: 38%
Total Cell Count [5]: 155
Population Apoptotic (%) [6]: 50%
Population Fragmented Nuclei (%) [6]: 22%
Population Healthy Nuclei (%) [6]: 51%
Population Hoechst High Intensity Objects (%) [6]: 9%
Population Membrane Permeable-Phenotype (%) [6]: 21%
Population Mitochondria Different-Phenotype (%) [6]: 26%
Population Mitotic Cells (%) [6]: 50%
Population Normal (%) [6]: 90%
Population Pyknosed Nuclei (%) [6]: 26%
Population Tubulin-Different-Phenotype (%) [6]: 31%
Total Cell Count [6]: 149
Population Apoptotic (%) [7]: 64%
Population Fragmented Nuclei (%) [7]: 36%
Population Healthy Nuclei (%) [7]: 11%
Population Hoechst High Intensity Objects (%) [7]: 13%
Population Membrane Permeable-Phenotype (%) [7]: 76%
Population Mitochondria Different-Phenotype (%) [7]: 82%
Population Mitotic Cells (%) [7]: 35%
Population Normal (%) [7]: 86%
Population Pyknosed Nuclei (%) [7]: 51%
Population Tubulin-Different-Phenotype (%) [7]: 88%
Total Cell Count [7]: 165
Population Apoptotic (%) [8]: 68%
Population Fragmented Nuclei (%) [8]: 42%
Population Healthy Nuclei (%) [8]: 15%
Population Hoechst High Intensity Objects (%) [8]: 22%
Population Membrane Permeable-Phenotype (%) [8]: 75%
Population Mitochondria Different-Phenotype (%) [8]: 62%
Population Mitotic Cells (%) [8]: 31%
Population Normal (%) [8]: 77%
Population Pyknosed Nuclei (%) [8]: 42%
Population Tubulin-Different-Phenotype (%) [8]: 75%
Total Cell Count [8]: 67
